In brackets after ≈: the same amount, converted by molar mass.
Tests used:
Enterococcus faecium [1] = assay: Antibacterial activity against Enterococcus faecium NCTC 7171 after 16 to 20 hrs by broth microdilution method; format: functional
Staphylococcus aureus [2] = assay: Antibacterial activity against methicillin-sensitive Staphylococcus aureus ATCC 29213 after 16 to 20 hrs by broth microdilution method; format: functional
Enterococcus faecium [3] = assay: Antibacterial activity against vancomycin-resistant Enterococcus faecium 106 clinical isolate after 16 to 20 hrs by broth microdilution method
Staphylococcus aureus [4] = assay: Antibacterial activity against vancomycin/methicillin-resistant Staphylococcus aureus VRS1 clinical isolate after 16 to 20 hrs by broth microdilution method; format: functional
[5] = system: Staphylococcus epidermidis; assay: Antibacterial activity against Staphylococcus epidermidis ATCC 35547 after 16 to 20 hrs by broth microdilution method; format: functional
Streptococcus oralis = assay: Antibacterial activity against Streptococcus oralis ATCC 9811 after 16 to 20 hrs by broth microdilution method; format: functional
Staphylococcus aureus [6] = assay: Antibacterial activity against mecA-positive, methicillin/oxacillin/tetracycline-resistant and vancomycin/linezolid susceptible Staphylococcus aureus COL after 16 to 20 hrs by broth microdilution method; format: functional
Enterococcus faecium [7] = assay: Antibacterial activity against vancomycin-susceptible Enterococcus faecium 119-39A clinical isolate after 16 to 20 hrs by broth microdilution method; format: functional
[8] = Plasma protein binding in human at 10 uM after 6 hrs by equilibrium dialysis assay; format: ADME, cell-free
Streptococcus pyogenes = assay: Antibacterial activity against Streptococcus pyogenes ATCC 49399 after 16 to 20 hrs by broth microdilution method; format: functional
Enterococcus faecalis [9] = assay: Antibacterial activity against vancomycin-susceptible Enterococcus faecalis 201 clinical isolate after 16 to 20 hrs by broth microdilution method; format: functional
Staphylococcus aureus [10] = assay: Antibacterial activity against mecA-positive, ciprofloxacin/gentamicin/oxacillin/penicillin/linezolid-resistant Staphylococcus aureus NRS119 after 16 to 20 hrs by broth microdilution method; format: functional
HepG2 = assay: Cytotoxicity against human HepG2 cells assessed as cell viability after 16 hrs by XTT assay; format: cell-based; conditions: HepG2, 16 h
Outline: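 HepG2 cells were run in triplicate in an XTT viability assay. IC50 was derived from the concentration–response data.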

Enterococcus faecalis [11] = assay: Antibacterial activity against Enterococcus faecalis ATCC 29212 after 16 to 20 hrs by broth microdilution method; format: functional
Staphylococcus aureus [12] = assay: Antibacterial activity against mecA-positive, ciprofloxacin/gentamicin/oxacillin/penicillin/linezolid-resistant Staphylococcus aureus NRS120 after 16 to 20 hrs by broth microdilution method; format: functional
[13] = system: Staphylococcus haemolyticus; assay: Antibacterial activity against Staphylococcus haemolyticus ATCC 29970 after 16 to 20 hrs by broth microdilution method; format: functional
Bacillus cereus = assay: Antibacterial activity against Bacillus cereus ATCC 13061 after 16 to 20 hrs by broth microdilution method; format: functional
Bacillus licheniformis = assay: Antibacterial activity against Bacillus licheniformis ATCC 12759 after 16 to 20 hrs by broth microdilution method; format: functional
Enterococcus faecalis [14] = assay: Antibacterial activity against vancomycin-resistant Enterococcus faecalis 99 clinical isolate after 16 to 20 hrs by broth microdilution method; format: functional
Staphylococcus aureus [15] = assay: Antibacterial activity against vancomycin/methicillin-resistant Staphylococcus aureus VRS2 clinical isolate after 16 to 20 hrs by broth microdilution method; format: functional
Staphylococcus aureus [16] = assay: Antibacterial activity against mecA-positive, methicillin/oxacillin/tetracycline-resistant and vancomycin/linezolid susceptible Staphylococcus aureus ATCC 27660 after 16 to 20 hrs by broth microdilution method; format: functional
[17] = Plasma protein binding in human by equilibrium dialysis assay
Staphylococcus aureus [18] = assay: Antibacterial activity against methicillin-resistant Staphylococcus aureus ATCC 27660 in po dosed ICR mouse peritonitis infection model assessed as survival rate administered at 1 hr post infection; format: functional; conditions: ATCC 27660, po
Outline: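 Female ICR mice, 6–8 weeks, given 0.5 mL ip of S. aureus (final 5×10^7 cfu/mL in 5% mucin). Six mice per dose level; a single oral dose at 1 h post-infection.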

Row | SMILES | MIC (Enterococcus faecium [1]) [µg/mL] | MIC (Staphylococcus aureus [2]) [µg/mL] | MIC (Enterococcus faecium [3]) [µg/mL] | MIC (Staphylococcus aureus [4]) [µg/mL] | MIC [5] [µg/mL] | MIC (Streptococcus oralis) [µg/mL] | MIC (Staphylococcus aureus [6]) [µg/mL] | MIC (Enterococcus faecium [7]) [µg/mL] | PPB [8] [%] | MIC (Streptococcus pyogenes) [µg/mL] | MIC (Enterococcus faecalis [9]) [µg/mL] | MIC (Staphylococcus aureus [10]) [µg/mL] | IC50 (HepG2) [µg/mL] | MIC (Enterococcus faecalis [11]) [µg/mL] | MIC (Staphylococcus aureus [12]) [µg/mL] | MIC [13] [µg/mL] | MIC (Bacillus cereus) [µg/mL] | MIC (Bacillus licheniformis) [µg/mL] | MIC (Enterococcus faecalis [14]) [µg/mL] | MIC (Staphylococcus aureus [15]) [µg/mL] | other results
1 | Fc1ccc(Oc2ccc(-c3noc(-c4n[nH]cc4Cl)n3)cc2)cc1 | 32 (≈ 89.7 µM) | 1 (≈ 2.8 µM) | > 128 | 1 (≈ 2.8 µM) | > 128 | > 128 | > 128 | > 128 | 94.5 | > 128 | > 128 | 2 (≈ 5.61 µM) | 18.2 (≈ 51 µM) | > 128 | 64 (≈ 179 µM) | > 128 | > 128 | > 128 | > 128 | – | –
2 | CC(C)Nc1c[nH]nc1-c1nc(-c2ccc(Oc3ccc(C(F)(F)F)cc3)cc2)no1 | 32 (≈ 74.5 µM) | 0.5 (≈ 1.16 µM) | > 128 | 1 (≈ 2.33 µM) | > 128 | > 128 | > 128 | > 128 | 91.6 | > 128 | > 128 | 2 (≈ 4.66 µM) | 3.9 (≈ 9.08 µM) | > 128 | > 128 | > 128 | > 128 | > 128 | > 128 | 4 (≈ 9.32 µM) | MIC (Staphylococcus aureus [16]): 0.5 µg/mL (≈ 1.16 µM)
3 | FC(F)(F)c1ccc(Oc2ccc(-c3noc(-c4n[nH]cc4Cl)n3)cc2)cc1 | 16 (≈ 39.3 µM) | – | > 128 | 1 (≈ 2.46 µM) | > 128 | > 128 | > 128 | > 128 | 97.8 | > 128 | > 128 | – | 24.1 (≈ 59.3 µM) | > 128 | 64 (≈ 157 µM) | > 128 | > 128 | > 128 | > 128 | 0.5 (≈ 1.23 µM) | MIC (Staphylococcus aureus [16]): 2 µg/mL (≈ 4.92 µM)
4 | CCCCCCCCCC(=O)N[C@@H](Cc1c[nH]c2ccccc12)C(=O)N[C@H](CC(N)=O)C(=O)N[C@@H](CC(=O)O)C(=O)N[C@@H]1C(=O)NCC(=O)N[C@@H](CCCN)C(=O)N[C@@H](CC(=O)O)C(=O)N[C@H](C)C(=O)N[C@@H](CC(=O)O)C(=O)NCC(=O)N[C@H](CO)C(=O)N[C@@H]([C@H](C)CC(=O)O)C(=O)N[C@@H](CC(=O)c2ccccc2N)C(=O)O[C@@H]1C | – | – | – | – | – | – | – | – | – | – | – | – | – | – | – | – | – | – | – | – | fraction unbound [17]: < 0.09
5 | CC(=O)NC[C@H]1CN(c2ccc(N3CCOCC3)c(F)c2)C(=O)O1 [LINEZOLID] | 2 (≈ 5.93 µM) | – | 1 (≈ 2.96 µM) | – | 1 (≈ 2.96 µM) | 1 (≈ 2.96 µM) | – | 2 (≈ 5.93 µM) | – | 1 (≈ 2.96 µM) | – | 32 (≈ 94.9 µM) | – | – | 32 (≈ 94.9 µM) | 2 (≈ 5.93 µM) | 1 (≈ 2.96 µM) | 1 (≈ 2.96 µM) | – | – | ED50 (Staphylococcus aureus [18]): 2.8 mg/kg

— ChEMBL document CHEMBL3407479, “Structure-activity relationship for the oxadiazole class of antibiotics” (J Med Chem, 2015)
